# Measured values published in PubChem BioAssay AID871 (The Scripps Research Institute Molecular Screening Center, 2007).
# Screen size: about 190,000 compounds; about 1,800 (0.95%) were called active.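 Rule for the calls: active = activation above the screen-wide mean of compound activation plus 3 SD (cut at about 130% in these data); inactive = the rest.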 The full list was thinned out, with actives kept by preference.
# Assay: IL-6 driven STAT3 reporter potentiators, primary screen, U3A cells, luciferase, luminescence, MLSCN library (AID 871);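 note: 0% = background luminescence of wells with medium and substrate only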
# Conditions: IL-6 STAT3-luciferase reporter, at 5.6 µM, active compounds read high, 100% = signal with IL-6 EC80 alone
# How it was run: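 Material: STAT3-luciferase reporter U3A cells. Controls: IL-6-treated wells, 100% activation. Read-out: % activation versus median of IL-6-stimulated wells. Probe or stimulus: IL-6 stimulus at 33 ng/mL final. Timing: compound 1 h, then IL-6 6 h at 37 °C. Signal: reporter luminescence signal.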
row,SMILES,activation (% of control)
1,CN(C)C(=O)c1ccc2c(c1)C1C3CCC(C3)C1C(c1ccccc1)N2 (centres undefined),91.5% (inactive)
2,COCC(=O)N=Nc1c(O)[nH]c2ccccc12,92.2% (inactive)
3,O=C(c1ccc2ccccc2n1)N1CCN(c2ccccc2Cl)CC1,135% (active)
4,O=[N+]([O-])c1ccc(N2CCN(S(=O)(=O)c3ccc4ccccc4c3)CC2)cc1NCc1ccco1,154% (active)
5,Cc1cc(C)cc(OCC(=O)NCc2cc(C)nc3ccccc23)c1,92.5% (inactive)
6,Cc1csc(CN(C)C(=O)CC2C(=O)NCCN2CC(C)(C)C)n1 (centres undefined),96.6% (inactive)
7,CCCC(=O)N1CCc2[nH]c3ccccc3c2C1,99.4% (inactive)
8,CCC1C(=O)c2ccccc2N(C)C1=O (centres undefined),110% (inactive)
9,Cc1ccccc1NC(=O)CNc1ccccc1N1CCCCC1,101% (inactive)
10,COC(=O)CC(=O)N1CCN(c2ccc(Cl)c(Cl)c2)CC1,87.7% (inactive)
11,Fc1ccc(CSc2nnc(-c3cc4c(s3)-c3ccccc3CC4)o2)cc1,117% (inactive)
12,O=C(CNC1CCCCC1)NCC1(c2ccccc2)CCCC1,112% (inactive)
13,O=C(CN1CCN(c2ccc(Cl)cc2)CC1)NCc1cccs1,99% (inactive)
14,CCS(=O)(=O)N1CCC(C(=O)N2CCN(c3ccccc3)CC2)CC1,103% (inactive)
15,COc1cc(/C=N/Nc2ccc(C)cc2)cc(Br)c1O,115% (inactive)
16,Oc1c(C=Nc2cccc3nsnc23)ccc2ccccc12,144% (active)
17,COc1ccc(Cl)cc1N(CC(=O)N1CCCCC1)S(C)(=O)=O,99% (inactive)
18,NC(=O)CSc1c[nH]c2ccccc12,143% (active)
19,COc1cc(NS(=O)(=O)c2ccc(N=Cc3c(C)[nH]n(-c4ccccc4)c3=O)cc2)nc(OC)n1,111% (inactive)
20,O=C(CSc1nn(-c2ccc(F)cc2)c(=S)s1)NC1CCS(=O)(=O)C1 (centres undefined),98.1% (inactive)
21,COc1cccc(NC(=S)C(C#N)=C2N(C)c3ccccc3N2C)c1,145% (active)
22,Cc1nc2ccccc2cc1OCc1ccc(F)cc1,44.1% (inactive)
23,COC(=O)c1c(-c2cccs2)csc1NC(=O)CSc1ncnc2sc(C)c(C)c12,93.1% (inactive)
24,O=C(COc1ccccc1Cl)Nc1ccc(C(=O)c2ccc(C(=O)O)cc2)cc1,85.3% (inactive)
25,Cc1nc(N=C(N)N)nc2c(C)cccc12,168% (active)
26,Cc1ccc(O)c(CNc2nc3ccccc3n2C)c1,102% (inactive)
27,C/C(=N\NC(=O)CSc1nc2ccccc2c(=O)n1-c1ccccc1C)c1cccs1,105% (inactive)
28,CCC1CCCCN1C(=S)Nc1ccc(SC(F)F)cc1 (centres undefined),94.3% (inactive)
29,COc1ccc(OC)c(S(=O)(=O)Nc2ccccc2F)c1,96.8% (inactive)
